# In PubChem BioAssay:
# The source made the active and inactive calls.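 The calls were made as follows, unless noted: active = a full or partial loss of lipid-probe fluorescence in the fish gall bladder, intestine or both, judged by eye; inactive = no fluorescence loss, or compound toxic to the fish.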
# Experiments:
# [1] = inhibitors of TNFa-induced NFkB p65 translocation, primary screen, imaging, HUVEC, MLSMR starter and 10KST1 sets (AID 438;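 active = inhibition above 20% together with a positive visual image hit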;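 also: compound added about 3h40 before a 20 min TNFalpha stimulation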;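 as to inhibition: signal is the nuclear over cytoplasmic p65 intensity ratio per well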); conditions: HUVEC TNFa-induced p65 nuclear translocation; cell count: measured here: nuclei count (cytotoxicity indicator), at 2.08 µM unless noted; inhibition: at 2 µM, stronger effect = higher value unless noted
# [2] = endothelial E-selectin expression blockers – imaging, HUVEC, immunofluorescence, MLSMR starter and 10KST1 sets, primary screen (AID 487;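 active = visually confirmed hit in the image check and inhibition above 20%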;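 as to inhibition: signal is fraction of cell area covered by stained E-selectin grains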;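 as to nuclei count: 100% = median nuclei count of all wells on the same plate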); conditions: HUVEC TNFalpha-induced E-selectin immunofluorescence imaging, at 2 µM; inhibition: stronger effect = higher value; nuclei count: measured here: cell number, toxicity
# [3] = Primary imaging screen for DUSP6 inhibitors that restore phospho-Erk in transfected HeLa cells, chemical complementation (AID 609;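 active = compounds giving at least 50% inhibition in the cell-based MKP-3 phosphatase rescue imaging test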;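 as to inhibition: phospho-Erk level distribution per well compared with pooled transfected vehicle control wells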); conditions: HeLa MKP-3 transfected, phospho-Erk imaging KS statistic, at 10 µM
# [4] = molecular target: Dual specificity protein phosphatase 6 (Homo sapiens) (UniProt Q16828); test: as above; conditions: HeLa MKP-3 transfected, phospho-Erk imaging KS statistic, at 10 µM, stronger effect = higher value
# Sequence of Dual specificity protein phosphatase 6 (Homo sapiens) (Q16828 whole entry, looked up): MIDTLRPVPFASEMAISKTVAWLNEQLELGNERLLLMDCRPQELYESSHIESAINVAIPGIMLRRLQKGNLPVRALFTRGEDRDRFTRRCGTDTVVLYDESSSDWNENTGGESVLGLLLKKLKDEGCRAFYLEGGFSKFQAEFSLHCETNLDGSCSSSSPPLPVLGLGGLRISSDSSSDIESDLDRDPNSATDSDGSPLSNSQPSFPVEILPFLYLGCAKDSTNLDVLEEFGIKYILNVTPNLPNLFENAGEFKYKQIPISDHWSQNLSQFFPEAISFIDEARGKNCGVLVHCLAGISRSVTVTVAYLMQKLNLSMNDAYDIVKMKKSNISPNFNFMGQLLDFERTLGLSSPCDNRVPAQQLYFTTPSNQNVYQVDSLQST
# [5] = molecular target: Voltage-gated potassium channel subunit beta-2 (Rattus norvegicus) (UniProt P62483); test: inhibitors of rat Kvbeta2 reductase activity – biochemical, NADPH fluorescence, primary screen (AID 622;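 active = fluorescence slope higher than the sample average by over 3 SD, cut at about -0.22 in these data, passing the limit was not always enough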;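 also: slope of raw intensity against log time taken from 70 to 1610 s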); conditions: recombinant KvBeta, 4-cyanobenzaldehyde reduction, at 10 µM, stronger effect = higher value
# Sequence of Voltage-gated potassium channel subunit beta-2 (Rattus norvegicus) (P62483 whole entry, looked up): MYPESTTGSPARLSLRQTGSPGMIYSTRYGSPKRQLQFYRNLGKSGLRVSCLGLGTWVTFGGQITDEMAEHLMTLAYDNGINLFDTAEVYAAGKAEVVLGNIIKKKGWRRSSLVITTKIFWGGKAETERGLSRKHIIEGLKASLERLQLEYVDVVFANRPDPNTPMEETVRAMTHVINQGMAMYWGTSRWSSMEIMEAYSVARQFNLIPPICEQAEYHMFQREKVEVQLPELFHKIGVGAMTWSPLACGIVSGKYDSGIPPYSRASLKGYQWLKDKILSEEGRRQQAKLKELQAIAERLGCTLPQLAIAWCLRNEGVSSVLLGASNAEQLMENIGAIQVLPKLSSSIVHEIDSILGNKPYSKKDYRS
# [6] = molecular target: Voltage-gated potassium channel subunit beta-2 (Rattus norvegicus) (UniProt P62483); test: enhancers of rat Kvbeta2 NADPH turnover – biochemical, NADPH fluorescence, primary screen (AID 623;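 active = NADPH fluorescence slope more negative than the mean of all samples by about 3 SD, 99.7% confidence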;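 also: fluorescence intensity change per second fitted from 20 to 320 s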); conditions: Recombinant KvBeta, NADPH fluorescence decrease slope, 10 min; at 10 µM; stronger effect = lower value
# [7] = molecular target: Alpha-2C adrenergic receptor (Homo sapiens) (UniProt P18825); test: compounds altering alpha2C-coupled GIRK flux – cell-based, HEK293 alpha2C/GIRK1/2, thallium flux, primary screen (AID 624;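 active = fluorescence slope after compound addition differing from the mean of all screened samples at 99.7% confidence, in either direction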;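 also: slope of fluorescence ratio to pre-addition baseline per second over 15 to 24 s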); conditions: thallium flux BTC fluorescence, at 10 µM, actives lie on both sides
# Sequence of Alpha-2C adrenergic receptor (Homo sapiens) (P18825 whole entry, looked up): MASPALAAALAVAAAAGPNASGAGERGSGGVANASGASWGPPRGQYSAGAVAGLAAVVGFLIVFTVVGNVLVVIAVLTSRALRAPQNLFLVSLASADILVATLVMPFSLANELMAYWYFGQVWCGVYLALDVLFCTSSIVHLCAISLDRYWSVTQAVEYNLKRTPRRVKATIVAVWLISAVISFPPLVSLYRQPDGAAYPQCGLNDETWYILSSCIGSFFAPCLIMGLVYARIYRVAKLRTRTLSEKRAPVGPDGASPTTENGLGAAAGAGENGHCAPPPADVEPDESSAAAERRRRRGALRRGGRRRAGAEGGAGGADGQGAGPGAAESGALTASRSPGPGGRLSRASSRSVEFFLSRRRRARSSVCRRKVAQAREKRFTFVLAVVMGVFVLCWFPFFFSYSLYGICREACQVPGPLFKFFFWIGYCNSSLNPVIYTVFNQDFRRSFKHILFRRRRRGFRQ
# [8] = inhibitors of larval lipid processing in zebrafish, primary screen, whole organism, PED6 fluorescence, gall bladder and intestine (AID 686); conditions: Zebrafish larvae PED6 lipid processing, fluorescence scoring;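 also: larvae 5 to 7 days old with five fish per well; signal comes from phospholipase A2 cleavage of quenched PED6 carried via bile; overnight exposure to compound and PED6 before scoring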
# Procedure, shortened: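 Test system – live zebrafish larvae aged 5-7 days, whole organism · Buffer or medium – E3 fish medium · Reagent – quenched phospholipase substrate PED6, 100 nM final, ingested by larvae · Doses – 20 µM single dose · Incubation – overnight compound and PED6 incubation · Technique – visual fluorescence microscopy scoring of gall bladder, gut · Read-out basis – visual per-well fluorescence inhibition score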
# [9] = loss of swimming-algae plug formation – whole organism, Chlamydomonas reinhardtii, WT vs cilia-less mutant, absorbance, 96-well, primary screen (AID 463189;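 active = inhibition at or above 50% relative to wild type and mutant plate controls; inactive = inhibition below 50%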;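 also: 0% = wild type cc124 cells in DMSO and 100% = ciliumless bld1 mutant cells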); conditions: Chlamydomonas reinhardtii gravitaxis, OD600 absorbance, 2 days; at 10 µM; stronger effect = higher value
# [10] = measured here: cell density z-score
# [11] = measured here: nuclear c-Myc green intensity z-score
# [12] = measured here: nuclear pErk red intensity z-score, stronger effect = higher value
SMILES,cell count [1],inhibition [1],inhibition [2],nuclei count [2],"z-score [3, 10]","z-score [3, 11]","z-score [3, 12]",inhibition [4],fluorescence slope [5],NADPH fluorescence slope [6],slope [7],outcome [8],inhibition [9]
O=c1[nH]c(O)c(C=NC2CCN(Cc3ccccc3)CC2)c(=O)[nH]1,422,0.5% (inactive),-125% (inactive),167%,0.26,-1.34,-0.141,4.25% (inactive),-0.409 (inactive),-7.4e-05 (inactive),0.00643 (inactive),inactive,-1.61% (inactive)
CCN(CC)CCCC(C)N=C(c1ccccc1)c1c(O)n(C)c(=O)n(C)c1=O (stereo not drawn),617,-1.4% (inactive),-14.1% (inactive),134%,0.00172,-0.468,1.57,-1.12% (inactive),-0.507 (inactive),-7.1e-05 (inactive),0.00446 (inactive),inactive,8.34% (inactive)
CN(C)CCc1nn[nH]n1,586,-12.8% (inactive),-15.2% (inactive),115%,-0.419,0.458,0.261,1.75% (inactive),-0.47 (inactive),-0.000339 (inactive),0.00441 (inactive),inactive,25.8% (inactive)
C=CCn1c(O)c(C=Nc2ccc(N(CC)CC)cc2)c(=O)[nH]c1=O,321,4.1% (inactive),-65.7% (inactive),88.8%,-1.25,0.816,-0.799,-1.75% (inactive),-0.321 (inactive),-6.9e-05 (inactive),0.00606 (inactive),inactive,25.3% (inactive)
O=c1[nH]c(=O)n(CCc2ccccc2)c(O)c1C=NCCCn1ccnc1,364,-0.9% (inactive),-29% (inactive),94.5%,-0.281,-0.0547,0.509,-2.59% (inactive),-0.581 (inactive),1.1e-06 (inactive),0.00497 (inactive),inactive,35.6% (inactive)
CC(=O)C1(c2ccccc2)CCNCC1,472,0.5% (inactive),-152% (inactive),138%,-0.428,0.195,0.843,7.93% (inactive),-0.522 (inactive),-4.6e-05 (inactive),0.00442 (inactive),inactive,14.1% (inactive)
COc1cccc(-n2c(C)nc3ccccc3c2=O)c1,554,7.1% (inactive),-57.2% (inactive),161%,0.773,1.04,-1.15,7.73% (inactive),-0.353 (inactive),2e-05 (inactive),0.00545 (inactive),inactive,-5.87% (inactive)
COc1ccc(Cn2c(O)c(C=NCCN3CCOCC3)c(=O)[nH]c2=O)cc1,587,-0.9% (inactive),36.9% (inactive),166%,0.642,-0.606,-0.227,19.3% (inactive),-0.342 (inactive),-2.7e-06 (inactive),0.00514 (inactive),inactive,-7.73% (inactive)
CN1CC=C2C(C#N)=C(N)C(C#N)(C#N)C(c3ccncc3)C2C1 (stereo not drawn),568,-17% (inactive),30.3% (inactive),179%,-0.865,3.38,-0.482,67.6% (inactive),-0.392 (inactive),-5.3e-05 (inactive),0.00203 (inactive),inactive,11.3% (inactive)
CC(=O)OC1(Cc2ccccc2)CN2CCC1c1ccccc12 (stereo not drawn),574,-15.2% (inactive),-118% (inactive),130%,0.311,-0.615,0.994,-9.91% (inactive),-0.516 (inactive),-4e-05 (inactive),0.00421 (inactive),inactive,14.3% (inactive)
CN1CCc2nc3sc(C#N)c(N)c3c(-c3cccs3)c2C1,596,-16.8% (inactive),-65% (inactive),165%,0.586,-0.275,0.463,6.51% (inactive),-0.362 (inactive),-6e-05 (inactive),0.00412 (inactive),inactive,-2.74% (inactive)
